Bioassay records deposited in PubChem BioAssay by several laboratories.
Sampled rows, rich in hits. Any-hit rate of the full collection: about 3%.
ANO1 block = blocks the mouse calcium-activated chloride channel TMEM16A | Q8BHY3 | actives 1.2% (n = 310,000) | normalized B-score (activity score, 25-100; higher = stronger inhibition) at 10 µM | AID 588511 | HEK293 TMEM16A/YFP iodide influx fluorescence, ionomycin;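 active = ratio plate-corrected score three or more library SD toward inhibition, starting fluorescence score within five deviations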;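 also: score derived from kinetic fluorescence span divided by baseline fluorescence per well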
SR-BI uptake up = SR-BI HDL lipid transfer activation. actives 0.096% (n = 320,000). activation, % at 12.5 µM. CHO ldlA[mSR-BI] cells, DiI-HDL uptake fluorescence, 3 h; 100 = double the neutral-control signal. AID 504775;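 active = mean replicate activation of at least 60% and every replicate at or above 60%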;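 also: 0% = median plate neutral-control signal and 100% = twice that signal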
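Test system: SR-BI-overexpressing, LDLR-lacking CHO cells; Also added: labelled HDL, 10 µg/mL; Measured by: bottom-read cell fluorescence after medium removal, ex 550/em 595 nm; Timing: 3 h uptake period with compound, 37 °C; Buffer or medium: F12, 0.5% BSA, 25 mM HEPES; Doses: single compound concentration, delivered by pin transfer.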
Kir21 inh = inhibitors of mouse Kir2.1 inward-rectifier potassium channel | P35561 | HEK293-Kir2.1, FluxOR thallium flux fluorescence; stronger effect = lower value | B-score at 10 µM | actives 0.85% (n = 310,000) | AID 1672;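 active = fluorescence ratio B-score at or below minus 3 SD of library scores, with starting-brightness B-score within 2 SD, cut at about -4.2 in these data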;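 also: channel flux triggered by added potassium and thallium sulfate stimulus; B-score of peak minus minimum fluorescence over baseline after thallium stimulus; more negative B-score means stronger Kir2.1 block with less thallium influx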
SR-BI HDL uptake = inhibitors of mouse SR-BI mediated HDL lipid uptake; Q61009; ldlA[mSR-BI] CHO cells, DiI-HDL uptake fluorescence, 3 h; inhibition, % at 12.5 µM; actives 0.96% (n = 320,000); AID 488896;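 active = mean replicate inhibition of at least 70% and a set share of replicates each scoring 70 or more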;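 also: 0% = median of neutral control wells and 100% = median of positive control wells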
TMEM16A act = activates or potentiates the mouse TMEM16A chloride channel; Q8BHY3; HEK293 TMEM16A/YFP-H148Q/I152L, iodide quench fluorescence; stronger effect = lower value; B-score at 10 µM; actives 0.3% (n = 340,000);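 active = fluorescence-ratio B-score plate-corrected deviation score at least 3 library SD below zero, with starting fluorescence score within 5 deviations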;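 also: channel opened by trigger with iodide after compound preincubation; score built on the fluorescence ratio of max minus min over baseline; more negative score means more quench and so TMEM16A activation or potentiation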
DNA FID counter = displaces DNA intercalator in HCV helicase counter-screen; DNA fluorescent intercalator displacement, fluorescence; inhibition, % at 7.9 µM; actives 0.17% (n = 290,000); AID 1845; in the data active = inhibition above about 37%;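 also: 0% = vehicle and 100% = reference compound; higher means more ethidium bromide displaced from hairpin DNA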
An asterisk follows results filed as active.

NCC12CC3CC(C1)CC(c1ccc(Cl)cc1)(C3)C2 was read as ANO1 block inactive, SR-BI uptake up 24, Kir21 inh -10*, SR-BI HDL uptake -24, TMEM16A act inactive and DNA FID counter 18.
Cc1ccc(C(=O)c2c[nH]c(C(=O)NCCCN3CCOCC3)c2)cc1 was read as ANO1 block inactive, SR-BI uptake up 5, Kir21 inh 0.32, SR-BI HDL uptake -5, TMEM16A act inactive and DNA FID counter -1.
O=C(Nc1ccc(Cl)c(S(=O)(=O)N2CCOCC2)c1)c1ccc2c(c1)OCCO2 was read as ANO1 block inactive, SR-BI uptake up -72, Kir21 inh -0.83, SR-BI HDL uptake 72*, TMEM16A act inactive and DNA FID counter -15.
Screening COc1ccccc1-n1c2nc3ccccc3nc2c2c(=O)n(-c3cc(C)cc(C)c3)cnc21 returned ANO1 block inactive, SR-BI uptake up -79, Kir21 inh 1.7, SR-BI HDL uptake 79*, TMEM16A act inactive and DNA FID counter -8.
O=C(N/N=C/c1c[nH]c2ccccc12)C1CC1(c1ccccc1)c1ccccc1 (configuration not stated) was read as ANO1 block inactive, SR-BI uptake up -2, Kir21 inh 3.6, SR-BI HDL uptake 2, TMEM16A act inactive and DNA FID counter -2.
Oc1ccc(-c2n[nH]c(C(F)(F)F)c2-c2ccccc2)c(O)c1 was read as ANO1 block 100*, SR-BI uptake up -20, Kir21 inh -2.5, SR-BI HDL uptake 20, TMEM16A act inactive and DNA FID counter 4.
COc1ccc(C(=O)CSc2ncnc3nc[nH]c23)cc1 was read as ANO1 block inactive, SR-BI uptake up 8, Kir21 inh -0.28, SR-BI HDL uptake -8, TMEM16A act inactive and DNA FID counter -2.
Screening COC(=O)c1cc(C(=O)c2ccc(C(C)(C)C)cc2)c[nH]1 returned ANO1 block 25*, SR-BI uptake up -18, Kir21 inh -0.15, SR-BI HDL uptake 18, TMEM16A act inactive and DNA FID counter -20.
O=C(O)c1ccccc1NS(=O)(=O)c1cccc(-n2sc3ccccc3c2=O)c1 was read as ANO1 block inactive, SR-BI uptake up -45, Kir21 inh 0.37, SR-BI HDL uptake 45, TMEM16A act inactive and DNA FID counter 6.
Screening O=C(COC(=O)/C=C/c1cccc(Br)c1)NC1CCCCCC1 returned SR-BI uptake up 25, SR-BI HDL uptake -25 and TMEM16A act inactive.
Screening Cc1cccc2sc(NNC(=O)c3cc(=O)c4ccccc4o3)nc12 returned ANO1 block inactive, SR-BI uptake up -22, Kir21 inh 0.01, SR-BI HDL uptake 22, TMEM16A act inactive and DNA FID counter -11.
`Cc1ccc(S(=O)(=O)c2c(N)n(Cc3ccco3)c3nc4ccccc4nc23)cc1C` gave ANO1 block 25*, SR-BI uptake up 17, Kir21 inh -0.24, SR-BI HDL uptake -17, TMEM16A act inactive and DNA FID counter -13.
`O=C(NC1CCN(Cc2ccccc2)CC1)c1cccc(Br)c1` gave ANO1 block inactive, SR-BI uptake up -4, Kir21 inh -4.6*, SR-BI HDL uptake 4, TMEM16A act inactive and DNA FID counter 1.
`Cn1cc(C(=O)c2ccc(Cl)cc2)cc1-c1nc2ccccc2n1C` gave ANO1 block 100*, SR-BI uptake up 3, Kir21 inh 0.05, SR-BI HDL uptake -3, TMEM16A act inactive and DNA FID counter -28.
Screening COC(=O)c1ccc(COC(=O)c2[nH]c(C)c(C(C)=O)c2C)o1 returned ANO1 block 100*, SR-BI uptake up -30, Kir21 inh 0.17, SR-BI HDL uptake 30, TMEM16A act inactive and DNA FID counter -8.
`COc1cccc(NC(=O)c2ccccc2F)c1` gave ANO1 block inactive, SR-BI uptake up -14, SR-BI HDL uptake 14 and TMEM16A act inactive.
O=C1Nc2ccc(Br)cc2/C1=C/C(=O)c1ccc2c(c1)OCO2 was read as ANO1 block inactive, SR-BI uptake up -75, Kir21 inh 0.93, SR-BI HDL uptake 75*, TMEM16A act inactive and DNA FID counter 7.
CC(NCc1ccc(OCc2ccc(Cl)cc2)cc1)C(O)c1ccccc1 (configuration not stated) was read as ANO1 block inactive, Kir21 inh 0.09, TMEM16A act inactive and DNA FID counter 27.
CCOC(=O)C1=C(c2ccccc2)NC(=S)NC1c1ccc(Cl)c([N+](=O)[O-])c1 (configuration not stated) was read as ANO1 block inactive, Kir21 inh -1.7 and DNA FID counter -12.
For CSc1nsc(/C=C/Nc2ccc(O)cc2C)c1C#N the results were ANO1 block inactive, SR-BI uptake up -81, Kir21 inh 0.87, SR-BI HDL uptake 81*, TMEM16A act inactive and DNA FID counter -8.
Screening CCc1ccc(C(=O)CN2CCSC2=N)cc1 returned ANO1 block inactive, SR-BI uptake up 36, Kir21 inh -4.5*, SR-BI HDL uptake -36, TMEM16A act inactive and DNA FID counter -3.
Fc1ccc(COc2cccc(CNCc3ccncc3)c2)cc1 was read as ANO1 block 25*, SR-BI uptake up 6, Kir21 inh -0.76, SR-BI HDL uptake -6, TMEM16A act inactive and DNA FID counter 30.
For O=C(C1CC1)N1N=C(c2ccccc2)CC1(O)C(F)(F)C(F)(F)F (configuration not stated) the results were ANO1 block inactive, SR-BI uptake up -2, Kir21 inh -1.6, SR-BI HDL uptake 2, TMEM16A act inactive and DNA FID counter -18.
Screening CC(C)(C)c1ccc(C(=O)NC(=S)NNC(=O)COc2ccccc2)cc1 returned ANO1 block 100*, SR-BI uptake up -8, Kir21 inh 0.96, SR-BI HDL uptake 8, TMEM16A act -4.6* and DNA FID counter -23.
CCN1CCN(CCNC(=O)c2ccc(/C=C3/Sc4ccccc4N(Cc4ccccc4C)C3=O)cc2)CC1 was read as Kir21 inh -5.6*, TMEM16A act inactive and DNA FID counter 22.
`Cc1cccc(OC(C)C(=O)N2CCCc3ccccc32)c1` (configuration not stated) gave ANO1 block inactive, SR-BI uptake up -9, Kir21 inh -5.2*, SR-BI HDL uptake 9, TMEM16A act inactive and DNA FID counter -27.
Screening O=C(/C(=N/N=C/c1ccc(O)c(O)c1)c1ccccc1)c1ccccc1 returned ANO1 block inactive, SR-BI uptake up -13, Kir21 inh -4.8*, SR-BI HDL uptake 13, TMEM16A act inactive and DNA FID counter -8.
CC(NCC(O)COCCC12CC3CC(CC(C3)C1)C2)c1ccccc1 (configuration not stated) was read as ANO1 block inactive, SR-BI uptake up 9, Kir21 inh -12*, SR-BI HDL uptake -9, TMEM16A act inactive and DNA FID counter 23.
